An excerpt weighted towards active compounds, which were near 1.8% of everything screened.
CHRM5 antagonist: CHRM5 antagonism in calcium assay. P08912. CHO-hM5 cells, Fluo-8 calcium fluorescence, ACh EC80. inhibition, % at 3 µM. hit rate 0.59% among 360,000. AID 624040;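 active = inhibition above a per-plate cutoff, the mean of that plate's test compounds plus 3 SD, cut at about 27% in these data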;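 also: 0% = acetylcholine EC80 with DMSO and 100% = DMSO without agonist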
CHRM4 PAM: potentiates acetylcholine response at human M4 receptor; P08173; CHO-K1 hM4/Gqi5, Fluo-8 calcium fluorescence, ACh EC20; 0% = ACh EC20, 100% = maximal ACh; activation, % at 3 µM; hit rate 0.4% among 360,000; AID 624126;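 active = activation above its plate's cutoff, the mean activation of sample wells plus 3 SD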
Target sequence (P08173 whole entry, looked up): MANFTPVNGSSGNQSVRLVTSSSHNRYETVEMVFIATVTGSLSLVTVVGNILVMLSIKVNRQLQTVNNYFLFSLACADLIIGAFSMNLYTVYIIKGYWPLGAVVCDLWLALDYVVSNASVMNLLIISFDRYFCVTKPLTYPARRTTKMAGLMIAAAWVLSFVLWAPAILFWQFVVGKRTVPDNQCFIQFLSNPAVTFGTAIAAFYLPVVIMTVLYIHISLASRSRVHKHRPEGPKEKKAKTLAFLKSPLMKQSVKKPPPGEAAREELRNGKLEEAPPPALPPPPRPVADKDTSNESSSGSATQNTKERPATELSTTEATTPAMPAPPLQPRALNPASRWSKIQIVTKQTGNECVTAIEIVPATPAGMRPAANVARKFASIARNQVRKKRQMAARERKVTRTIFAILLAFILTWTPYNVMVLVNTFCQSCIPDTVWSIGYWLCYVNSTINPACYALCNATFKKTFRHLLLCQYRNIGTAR
M4 antag: antagonists of human muscarinic M4 receptor (CHRM4); hit rate 0.73% among 360,000; inhibition, % at 3 µM; CHO-hM4 cells, ACh EC80, Fluo-8 calcium fluorescence; P08173; AID 624125;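 active = inhibition above its plate's cutoff, the mean inhibition of sample wells plus 3 SD, cut at about 27% in these data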;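 also: 0% = acetylcholine EC80 with DMSO and 100% = DMSO without agonist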
M5 PAM: positive allosteric modulators of human muscarinic M5 receptor; activation, % at 3 µM; P08912; hit rate 0.3% among 360,000; CHO-K1 hM5, Fluo-8 calcium, ACh EC20 PAM; 0% = ACh EC20, 100% = ACh EC100;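 active = activation above the run cutoff, the mean activation of all test compounds plus 3 SD, cut at about 18% in these data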
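System: CHO-K1 hM5 cells. Reagent: acetylcholine, EC20 level. Compound dosing: single dose, 3 µM nominal final test concentration. Timing: Post-acetylcholine fluorescence recording 140 s. Detection: Fluo-8 calcium fluorescence. Read-out: % activation, ACh-normalized. Benchmarks: ACh EC20 and EC100 wells. Repeats: singlicate, one well per test compound.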
M5 ag: agonists of human muscarinic M5 receptor (CHRM5). hit rate 0.19% among 360,000. CHO-K1 hM5 cells, Fluo-8 calcium fluorescence; 0% DMSO wells, 100% maximal acetylcholine response. activation, % at 3 µM. P08912;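 active = activation above the run's mean over test compounds plus 3 SD, cut at about 23% in these data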;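 also: signal is peak over basal fluorescence ratio across the kinetic read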
CHRM4 agonist: CHRM4 agonism in calcium assay | hit rate 0.14% among 360,000 | P08173 | CHO-K1 hM4/Gqi5, Fluo-8 calcium fluorescence; vehicle 0%, full acetylcholine response 100% | AID 624127 | activation, % at 3 µM;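 active = activation above the run mean over all test wells plus 3 SD, cut at about 32% in these data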;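 also: peak over basal fluorescence ratio per well then scaled between controls; 0% = DMSO wells and 100% = acetylcholine at EC100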
Starred values were filed as active, the others as inactive.

SMILES	CHRM5 antagonist	CHRM4 PAM	M4 antag	M5 PAM	M5 ag	CHRM4 agonist
O=C(NCCN1CCCC1)c1ccc(Cn2c(=S)[nH]c3ccc(Br)cc3c2=O)cc1	26.1	-13.0	1.2	-33.4	45.6*	6.0
O=C1NC[C@@H](CCCCN2C[C@H](Cc3ccccc3)N(Cc3ccccc3)C(=O)C2=O)N(Cc2ccccc2)C1=O	6.2	5.4	-6.6	-2.1	-1.2	1.1
CCCCCCCCCCCCN1[C@@H](CC(=O)OC)c2cc(F)ccc2S1(=O)=O	6.9	30.0*	-5.3	-3.8	-1.2	2.0
Cc1sc2ncnc(N3CCCCC3)c2c1C	-0.1	7.6	-5.9	-5.9	3.6	3.0
Cc1ccc(S(=O)(=O)Nc2cccc(/C=C/C(=O)O)c2)cc1	-1.4	7.5	-0.3	46.4*	-2.7	0.9
Nc1c(C(=O)NCc2ccc3c(c2)OCO3)nnn1Cc1ccc(Br)cc1	5.3	0.9	17.0	6.6	30.1*	29.9
CCN(CC)c1ccc(/C=C/c2ccc3ccc(OC)cc3[n+]2CC)cc1	48.8*	-14.6	36.1*	-22.4	6.2	22.2
Cc1noc(C(=O)Nc2ccc(F)c(Cl)c2)c1Cl	18.6	-21.2	95.2*	-16.5	0.5	2.3
Cc1cccc(NS(=O)(=O)c2cc(OCC(N)=O)c(C)cc2Cl)c1	5.0	-2.1	-11.7	-9.2	27.5*	8.7
C/C(=N/NC(=O)Nc1ccccc1)c1ccc(C)cc1	13.1	7.0	-4.9	-2.6	-3.4	1.1
O=C(COc1ccccc1Cl)Nc1ccc2oc(=O)ccc2c1	12.4	-6.1	1.3	-3.4	-3.3	2.5
Cc1cccc(C)c1NC(=O)C1(C)CSCC(=O)N1CCc1c[nH]c2ccccc12 (centres undefined)	-12.1	0.3	-12.9	7.3	0.3	5.5
O=C(c1ccc(C#CC2(O)CCCCC2)cc1)N1CCN(C(c2ccccc2)c2ccccc2)CC1	16.6	-25.0	35.2*	-14.0	-9.7	2.3
O=C(OCC(=O)N1N=C(c2ccc(Cl)cc2)CC1c1ccco1)c1cccnc1 (centres undefined)	-0.9	8.3	-4.9	18.1*	6.0	0.7
O=C(NN=Cc1ccc2c(c1)CCN2)c1cccs1	2.3	-0.7	-8.2	-3.9	-1.1	-0.6
COc1cccc(C=Cc2nccc3ccccc23)c1OC	17.1	-9.6	-5.7	-1.1	-6.2	3.6
CCOC(=O)Cc1csc(SCC(=O)Nc2cc(Cl)ccc2Oc2ccccc2)n1	20.3	-10.0	44.7*	-15.8	-3.5	7.9
NC(=O)C1CC(=O)N(c2ccc(OCc3ccc(Cl)c(Cl)c3)cc2)C1 (centres undefined)	28.4*	-6.2	9.5	-13.5	9.4	16.3
O=C1C=CC(=O)N1c1ccc2c(c1)C(NC(=O)C(F)(F)F)c1ccccc1-2 (centres undefined)	9.4	-2.0	17.2	3.3	2.6	3.1
NS(=O)(=O)c1cccc(NC(=O)c2cc(-c3cccs3)nc3ccccc23)c1	13.4	-22.2	29.6*	-13.1	-0.3	12.9
CCN(CCCCCN(C)C)Cc1cc2ccccc2o1	-3.9	-13.9	3.2	-2.2	-4.0	0.9
CCOC(=O)/C=c1\s/c(=C(\C#N)C(N)=O)n(-c2ccccc2)c1=O	-3.0	0.1	-6.7	7.4	4.1	2.7
O=c1c(O)c(-c2cccs2)oc2ccccc12	4.5	-9.0	13.0	-3.9	9.2	15.6
O=c1c(Cc2c(F)cccc2Cl)c(O)ccn1CCCN1CCOCC1	0.6	-2.3	3.0	-2.0	-3.4	0.9
CCN(CC(=O)Nc1c(F)cccc1F)C(=O)/C=C/c1ccc(OCC#N)c(OC)c1	-2.0	28.6*	-6.2	1.1	4.0	2.3
CCn1c(SCC(=O)N/N=C/c2ccccc2OCC(=O)O)nnc1-c1ccc(C)cc1	37.4*	2.2	15.0	25.8*	7.2	7.2
CC1CCN(c2nc3ccccc3n2CC(=O)c2ccccc2)CC1	5.5	-26.1	58.4*	-16.6	-8.4	0.8
